Laboratory results reported in publication PMC3961596 (Advances in Therapy, 2014).

What was measured:
SGLT1 = conditions: cited from earlier work
Single ascending dose = type: in vivo, human; conditions: for Cmax / Tmax / k el / Vd/F / half-life: human, plasma, po; for k el: λz
How it was run: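 Healthy Japanese men received a single oral dose (1–25 mg) or placebo with 200 mL water under fasting conditions. The 5 mg group was redosed preprandially 8 days later, followed by a standardized ~630 kcal meal. Plasma and urine were collected to 48 h (96 h at 15 and 25 mg) and assayed by HPLC–MS/MS (urine LLOQ 0.5 ng/mL). Analysis was noncompartmental: AUClast by trapezoidal rule, AUCinf extrapolated. Dose proportionality used a power model; food effect used preprandial/fasting geometric mean ratios with 90% CI (mixed model).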

SGLT2 = conditions: read-out: 50% inhibitory concentration (IC50) for SGLT2; cited from earlier work
plasma glucose = assay: Plasma glucose concentrations in the SAD and MAD studies; type: in vivo, human; conditions: healthy subjects, vs placebo
[1] = system: urinary glucose excretion; assay: MAD study: urinary glucose excretion; type: in vivo, human; conditions: for mean daily UGE (range): administration days 1–7
How it was run: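 Subjects took 5 or 10 mg/day or placebo orally for 7 days before breakfast. Urine was pooled over 24 h predose, over 2-h intervals to 16 h and 16–24 h on Days 1 and 7, and every 24 h on other days through Day 14. Glucose was measured on an automated analyzer; daily and 24-h cumulative UGE (g) were derived. Groups were compared with placebo by ANCOVA, with baseline glucose as covariate.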

[2] = 7-day multiple ascending dose; type: in vivo, human; conditions: for mean daily urinary luseogliflozin excretion rate (% of daily dose): Days 1–7, range; for mean urinary luseogliflozin excretion rate: Days 1–11 (96 h after the last administration); for AUC / AUC(0-inf): po
How it was run: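 In healthy Japanese men, 5 or 10 mg/day or placebo was given orally for 7 days with 200 mL water just before breakfast, with a standardized ~630 kcal meal on Days 1 and 7. Heparin plasma was sampled to 12 h after the first dose, predose on Days 2–7, and to 96 h after the last dose. Plasma and urine were assayed by HPLC–MS/MS, and parameters derived noncompartmentally (AUCinf Day 1, AUC0–24 Day 7); accumulation was assessed by comparing these.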

[3] = system: urinary glucose excretion; assay: SAD study: urinary glucose excretion; type: in vivo, human
How it was run: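 After a single oral fasting dose (1–25 mg) or placebo, urine was pooled over 24 h predose and over intervals from 0–2 to 24–48 h post-dose, extended to 96 h for 15 and 25 mg. Aliquots were kept at 4 °C, and glucose was measured on an automated analyzer. UGE (g) was computed per collection period and as 24-h cumulative.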

[4] = system: healthy male Japanese subjects; assay: Assessment of safety in the SAD and MAD studies; type: in vivo, human
[5] = animal study; cited from earlier work
[6] = SAD, 5 mg, N = 8, estimated value (90% CI)
[7] = both studies (SAD 1–25 mg, MAD 5 or 10 mg/day 7 days)

CCOc1ccc(Cc2cc([C@@H]3S[C@H](CO)[C@@H](O)[C@H](O)[C@H]3O)c(OC)cc2C)cc1 [luseogliflozin, (1S)-1,5-anhydro-1-[5-(4-ethoxybenzyl)-2-methoxy-4-methylphenyl]-1-thio-D-glucitol]
selectivity: SGLT2 IC50 lower than IC50 for SGLT1 (SGLT1): 1,765 fold
effect of food on pharmacokinetics (Single ascending dose; SAD, 5 mg preprandial vs fasting): food had little effect on luseogliflozin pharmacokinetics
AUCinf ratio preprandial/fasting (Single ascending dose; [6]): 105 (101–110) %
AUClast ratio preprandial/fasting (Single ascending dose; [6]): 105 (101–109) %
C max ratio preprandial/fasting (Single ascending dose; [6]): 107 (89.9–127) %
mean plasma concentration as % of C max (Single ascending dose; SAD, by 48 h after administration): 2–3%
dose proportionality (Single ascending dose; SAD, dose range 1–25 mg): dose proportionality was observed
mean urinary luseogliflozin excretion rate (% of each dose) (Single ascending dose; SAD, single administration, fasting, range over doses): 3.36–4.40%
CL/F (Single ascending dose; SAD, single oral 1 mg, fasting, N = 3, mean ± SD): 3.02 ± 0.489 L/h
CL/F (Single ascending dose; SAD, single oral 3 mg, fasting, N = 8, mean ± SD): 3.16 ± 0.744 L/h
CL/F (Single ascending dose; SAD, single oral 5 mg, fasting, N = 8, mean ± SD): 2.80 ± 0.465 L/h
CL/F (Single ascending dose; SAD, single oral 5 mg, preprandial, N = 8, mean ± SD): 2.64 ± 0.362 L/h
CL/F (Single ascending dose; SAD, single oral 9 mg, fasting, N = 8, mean ± SD): 2.98 ± 0.326 L/h
CL/F (Single ascending dose; SAD, single oral 15 mg, fasting, N = 8, mean ± SD): 2.99 ± 0.483 L/h
CL/F (Single ascending dose; SAD, single oral 25 mg, fasting, N = 8, mean ± SD): 2.99 ± 0.436 L/h
Cmax (Single ascending dose; 1 mg): 38.2 ± 4.86 ng/mL
Tmax (Single ascending dose; 1 mg): 0.667 ± 0.289 h
k el (Single ascending dose; 1 mg, SAD, single oral 1 mg, fasting, N = 3, mean ± SD): 1.85e-05 s⁻¹
Cmax (Single ascending dose; 3 mg): 116 ± 24.6 ng/mL
Tmax (Single ascending dose; 3 mg): 0.75 ± 0.267 h
k el (Single ascending dose; 3 mg, SAD, single oral 3 mg, fasting, N = 8, mean ± SD): 2.11e-05 s⁻¹
Cmax (Single ascending dose; 5 mg): 187 ± 27.3 ng/mL
Tmax (Single ascending dose; 5 mg): 1.06 ± 0.496 h
Vd/F (Single ascending dose; 5 mg): 38.9 ± 4.97 L
half-life (Single ascending dose; 5 mg): 10.3 ± 1.02 h
k el (Single ascending dose; 5 mg, SAD, single oral 5 mg, fasting, N = 8, mean ± SD): 2.01e-05 s⁻¹
Cmax (Single ascending dose; 9 mg): 312 ± 45.2 ng/mL
Tmax (Single ascending dose; 9 mg): 1.25 ± 0.598 h
k el (Single ascending dose; 9 mg, SAD, single oral 9 mg, fasting, N = 8, mean ± SD): 1.96e-05 s⁻¹
Vd/F (Single ascending dose; 15 mg): 60.5 ± 31 L
half-life (Single ascending dose; 15 mg): 13.8 ± 5.76 h
k el (Single ascending dose; 15 mg, SAD, single oral 15 mg, fasting, N = 8, mean ± SD): 1.57e-05 s⁻¹
Vd/F (Single ascending dose; 25 mg): 54.7 ± 13.7 L
k el (Single ascending dose; 25 mg, SAD, single oral 25 mg, fasting, N = 8, mean ± SD): 1.56e-05 s⁻¹
Tmax (Single ascending dose; male): 0.667 to 2.25 h
half-life (Single ascending dose; male): 9.23 to 13.8 h
Vd/F (Single ascending dose; male, 1 mg): 45.3 ± 6.88 L
half-life (Single ascending dose; male, 1 mg): 10.4 ± 0.552 h
Vd/F (Single ascending dose; male, 3 mg): 41.4 ± 7.17 L
half-life (Single ascending dose; male, 3 mg): 9.23 ± 0.95 h
Cmax (Single ascending dose; male, 5 mg): 205 ± 53.5 ng/mL
Tmax (Single ascending dose; male, 5 mg): 0.75 ± 0.535 h
Vd/F (Single ascending dose; male, 5 mg): 38.7 ± 4.11 L
half-life (Single ascending dose; male, 5 mg): 9.72 ± 1.17 h
Vd/F (Single ascending dose; male, 9 mg): 42.4 ± 5.4 L
Cmax (Single ascending dose; male, 15 mg): 544 ± 143 ng/mL
Cmax (Single ascending dose; male, 25 mg): 721 ± 123 ng/mL
IC50 (SGLT2): 2.26 nM
effect on fasting plasma glucose levels (plasma glucose): did not produce clinically significant decreases in fasting plasma glucose levels
mean daily UGE on Day 7 ([1]; 5 mg): 58.0 g
mean daily UGE (range) ([1]; 5 mg): 57.2 to 65.5 g
mean daily UGE on Day 7 ([1]; 10 mg): 62.7 g
mean daily UGE (range) ([1]; 10 mg): 62.7 to 76.9 g
mean daily UGE after the last administration ([1]; both 5 and 10 mg doses): about 60 g
mean daily urinary luseogliflozin excretion rate (% of daily dose) ([2]; MAD, 5 mg): 3.74–4.69%
mean urinary luseogliflozin excretion rate ([2]; MAD, 5 mg): 4.58%
CL/F ([2]; MAD, 5 mg/day oral before breakfast, Day 1, N = 8, mean ± SD): 2.72 ± 0.648 L/h
CL/F ([2]; MAD, 5 mg/day oral before breakfast, Day 7, N = 8, mean ± SD): 2.61 ± 0.537 L/h
mean daily urinary luseogliflozin excretion rate (% of daily dose) ([2]; MAD, 10 mg): 3.58–4.23%
mean urinary luseogliflozin excretion rate ([2]; MAD, 10 mg): 4.12%
CL/F ([2]; MAD, 10 mg/day oral before breakfast, Day 1, N = 8, mean ± SD): 3.05 ± 0.628 L/h
CL/F ([2]; MAD, 10 mg/day oral before breakfast, Day 7, N = 8, mean ± SD): 3.00 ± 0.612 L/h
accumulation potential ([2]; MAD, 7 days, AUCinf Day 1 vs AUCτ Day 7): No accumulation potential
trough concentrations, steady state ([2]; MAD, value just before each administration): reached a steady state by Day 7
AUC ([2]; human, plasma, 5 mg/day): 1980 ng·h/mL
AUC(0-inf) ([2]; human, plasma, 5 mg/day): 1930 ng·h/mL
AUC ([2]; human, plasma, 10 mg/day): 3470 ng·h/mL
AUC(0-inf) ([2]; human, plasma, 10 mg/day): 3430 ng·h/mL
half-life ([2]; male, human, plasma, oral, mean T 1/2 after 7-day repeat administration (range), MAD, 5 and 10 mg/day, Day 7): 9.14 to 10.7 h
increase in 24-h UGE between 1 and 5 mg [3]: 2.7 fold
increase in 24-h UGE from 5 to 25 mg [3]: 1.4 fold
maximum of mean UGE for 24 h [3]: approximately 70 g
mean UGE for 24 h after administration ([3]; 1 mg): 18.9 g
mean UGE from 24 to 48 h after administration ([3]; 1 mg): 2.53 g
mean UGE for 24 h after administration ([3]; 3 mg): 36.8 g
mean UGE from 24 to 48 h after administration ([3]; 3 mg): 12.5 g
mean UGE for 24 h after administration ([3]; 5 mg): 50.2 g
mean UGE from 24 to 48 h after administration ([3]; 5 mg): 21.3 g
mean UGE for 24 h after administration ([3]; 9 mg): 54.3 g
mean UGE from 24 to 48 h after administration ([3]; 9 mg): 37.5 g
mean UGE for 24 h after administration ([3]; 15 mg): 60.7 g
mean UGE from 24 to 48 h after administration ([3]; 15 mg): 48.4 g
mean UGE for 24 h after administration ([3]; 25 mg): 70.9 g
mean UGE from 24 to 48 h after administration ([3]; 25 mg): 62.7 g
changes in renal function test values, blood and urine electrolytes, body weight, vital signs, electrocardiography ([4]; MAD): no clinically significant changes
severity of AEs ([4]; MAD): mild and reversible
AE diarrhoea ([4]; MAD, 10 mg): 1 subject
AE occult blood positive ([4]; MAD, 10 mg): 1 subject
subjects with AEs ([4]; MAD, 16 subjects received luseogliflozin): 2 subjects
Escherichia coli and Klebsiella oxytoca in urine ([4]; MAD, after drug administration): less than 10^3 colony forming units/mL
changes in renal function test values, blood and urine electrolytes ([4]; SAD): no clinically significant changes
severity of AEs ([4]; SAD): mild, reversible, and did not appear to be dose-related
AE occult blood positive ([4]; SAD, 3 mg): 2 subjects
AE beta 2 microglobulin urine increased ([4]; SAD, 9 mg): 1 subject
AE diarrhoea ([4]; SAD, 25 mg): 1 subject
AE urethritis ([4]; SAD, 25 mg): 1 subject
subjects with AEs ([4]; SAD, 43 subjects received luseogliflozin): 7 subjects
hypoglycemia [4, 7]: no cases of hypoglycemia
serious AEs or AEs leading to discontinuation [4, 7]: no serious AEs or AEs leading to discontinuation were observed
concentration in the kidney vs plasma [5]: higher concentration in the kidney than in the plasma
